Data taken from ChEMBL document CHEMBL1134263, “Syntheses and evaluation of quinoline derivatives as novel retinoic acid receptor alpha antagonists” (Bioorg Med Chem Lett, 2001).
pIC50: −log10 of the molar value.

Assays:
HL-60 [1] = assay: Agonistic activity was evaluated by HL-60 cell differentiation activity; Not detectable; type: functional, Homo sapiens
In short: (§1)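 HL-60 cell differentiation was read out as CD11b expression, used as the differentiation marker.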

[2] = biological target: T1, Retinoic acid receptor beta (Homo sapiens) (UniProt P10826); assay: Retinoid activity at Retinoic acid receptor beta was evaluated relative to that of All-trans retinoic acids(Mean of ATRA EC50 = 1.02 nM)
T1 sequence (whole entry): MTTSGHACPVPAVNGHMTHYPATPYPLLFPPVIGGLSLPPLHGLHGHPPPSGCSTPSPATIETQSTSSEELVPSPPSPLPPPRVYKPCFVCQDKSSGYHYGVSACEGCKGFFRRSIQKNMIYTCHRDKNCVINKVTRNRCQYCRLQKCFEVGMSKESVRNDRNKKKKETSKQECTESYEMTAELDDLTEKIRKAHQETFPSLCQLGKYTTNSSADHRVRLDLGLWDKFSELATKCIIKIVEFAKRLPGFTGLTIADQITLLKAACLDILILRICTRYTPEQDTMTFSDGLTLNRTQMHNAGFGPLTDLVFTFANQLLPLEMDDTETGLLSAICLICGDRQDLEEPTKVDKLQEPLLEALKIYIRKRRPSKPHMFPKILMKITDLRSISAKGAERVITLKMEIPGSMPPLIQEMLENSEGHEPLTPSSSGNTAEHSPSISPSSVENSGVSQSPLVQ
In short: (§2)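 Gene transcription was induced in a co-transfection transactivation assay at each RAR subtype. Full dose-response curves started from 0.1 nM. EC30 is the concentration giving 30% of the maximal observed response. The reported value is the mean of EC30/ATRA EC30. Activity was taken as not detectable when EC30 > 3000 nM.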

[3] = biological target: T1, Retinoic acid receptor beta (Homo sapiens); assay: In vitro binding affinity towards Retinoic acid receptor beta evaluated relative to that of All-trans retinoic acids(Mean of ATRA IC50 = 0.52 nM)
[4] = biological target: T2, Retinoic acid receptor gamma (Homo sapiens) (UniProt P13631); assay: Retinoid activity at Retinoic acid receptor gamma was evaluated relative to that of All-trans retinoic acids(Mean of ATRA EC50 = 0.26 nM); in short: as §2
T2 sequence (whole entry): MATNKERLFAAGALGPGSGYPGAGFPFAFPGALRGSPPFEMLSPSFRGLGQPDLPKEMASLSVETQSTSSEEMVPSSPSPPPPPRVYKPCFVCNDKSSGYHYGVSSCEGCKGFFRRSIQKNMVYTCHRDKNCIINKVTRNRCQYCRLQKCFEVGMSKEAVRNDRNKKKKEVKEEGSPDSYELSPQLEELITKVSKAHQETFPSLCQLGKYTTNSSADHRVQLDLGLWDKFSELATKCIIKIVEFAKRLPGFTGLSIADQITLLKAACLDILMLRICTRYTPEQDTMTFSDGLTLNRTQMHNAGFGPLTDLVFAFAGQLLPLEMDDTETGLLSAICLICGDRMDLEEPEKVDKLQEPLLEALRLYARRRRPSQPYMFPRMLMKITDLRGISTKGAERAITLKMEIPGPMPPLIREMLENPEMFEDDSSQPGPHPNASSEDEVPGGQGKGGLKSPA

[5] = biological target: T2, Retinoic acid receptor gamma (Homo sapiens); assay: In vitro binding affinity towards Retinoic acid receptor gamma evaluated relative to that of All-trans retinoic acids(Mean of ATRA IC50 = 0.42 nM)
[6] = biological target: T3, Retinoic acid receptor alpha (Homo sapiens) (UniProt P10276); assay: Retinoid activity at Retinoic acid receptor alpha was evaluated relative to that of All-trans retinoic acids(Mean of ATRA EC50 = 1.06 nM); in short: as §2
T3 sequence (whole entry): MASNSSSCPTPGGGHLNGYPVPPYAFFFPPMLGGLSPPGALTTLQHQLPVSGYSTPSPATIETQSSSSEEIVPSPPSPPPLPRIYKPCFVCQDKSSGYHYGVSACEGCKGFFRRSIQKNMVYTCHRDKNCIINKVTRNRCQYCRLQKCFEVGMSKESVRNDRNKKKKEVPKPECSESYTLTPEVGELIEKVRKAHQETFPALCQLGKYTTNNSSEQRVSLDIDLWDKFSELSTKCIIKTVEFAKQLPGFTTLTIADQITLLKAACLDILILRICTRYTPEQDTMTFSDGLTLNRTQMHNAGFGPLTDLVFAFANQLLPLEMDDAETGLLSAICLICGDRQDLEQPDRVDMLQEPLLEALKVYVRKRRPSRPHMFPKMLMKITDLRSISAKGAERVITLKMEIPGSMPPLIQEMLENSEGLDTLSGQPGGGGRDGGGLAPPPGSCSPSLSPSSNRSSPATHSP

[7] = biological target: T3, Retinoic acid receptor alpha (Homo sapiens); assay: In vitro binding affinity towards Retinoic acid receptor alpha evaluated relative to that of All-trans retinoic acids(Mean of ATRA IC50 = 0.66 nM)
HL-60 [8] = assay: Antagonistic activity was evaluated in terms of inhibition of HL-60 cell differentiation activity by ATRA (10 nM); type: functional, cell-based; conditions: Homo sapiens
In short: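 HL-60 cells were induced to differentiate with ATRA (10 nM). Antagonism was scored as inhibition of that differentiation, read out as CD11b expression.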

[9] = biological target: T3, Retinoic acid receptor alpha (Homo sapiens); assay: Retinoid activity at Retinoic acid receptor alpha was evaluated relative to that of All-trans retinoic acids(Mean of ATRA EC50 = 1.06 nM); Not detectable; in short: as §2
HL-60 [10] = assay: Agonistic activity was evaluated by HL-60 cell differentiation activity; type: functional, Homo sapiens; in short: as §1
[11] = biological target: T2, Retinoic acid receptor gamma (Homo sapiens); assay: In vitro binding affinity towards Retinoic acid receptor gamma evaluated relative to that of All-trans retinoic acids(Mean of ATRA IC50 = 0.42 nM); Not detectable
[12] = biological target: T4, Retinoic acid receptor alpha (Homo sapiens, UniProt P10276); assay: Antagonistic activity was evaluated in terms of inhibition of Retinoic acid receptor alpha transactivation by ATRA (50 nM); type: functional
T4 sequence (P10276 whole entry): T3 sequence (whole entry)

[13] = biological target: T5, Retinoic acid receptor gamma (Homo sapiens, UniProt P13631); assay: Antagonistic activity was evaluated in terms of inhibition of Retinoic acid receptor gamma transactivation by ATRA (50 nM); Not detectable; type: functional
T5 sequence (P13631 whole entry): T2 sequence (whole entry)

[14] = biological target: T6, Retinoic acid receptor beta (Homo sapiens, UniProt P10826); assay: Antagonistic activity was evaluated in terms of inhibition of Retinoic acid receptor beta transactivation by ATRA (50 nM); Not detectable; type: functional
T6 sequence (P10826 whole entry): T1 sequence (whole entry)

SMILES	ED30 (HL-60 [1])	Relative EC30 [2]	Relative IC50 [3]	Relative EC30 [4]	Relative IC50 [5]	Relative EC30 [6]	Relative IC50 [7]	pIC50 (HL-60 [8])	Relative EC30 [9]	ED30 (HL-60 [10])	Relative IC50 [11]	pIC50 [12]	pIC50 [13]	pIC50 [14]
CCc1cc(-c2ccc(-c3ccc(C(=O)O)cc3)[nH]2)nc2c(C(C)C)cccc12	>10000 nM	22	32	180	22	2.5	0.7	7.77	–	–	–	–	–	–
COc1cc(-c2ccc(-c3ccc(C(=O)O)cc3)[nH]2)nc2c(C(C)C)cccc12	>10000 nM	38	475	4460	834	–	0.8	8.80	> 3000	–	–	–	–	–
CC(C)c1cccc2c(Cl)cc(-c3ccc(-c4ccc(C(=O)O)cc4)[nH]3)nc12	–	17	79	1160	251	1.9	1.3	–	–	100 nM	–	–	–	–
CC(C)c1cccc2ccc(-c3ccc(-c4ccc(C(=O)O)cc4)[nH]3)nc12	–	97	579	5770	–	3	5.7	–	–	2500 nM	> 1000	–	–	–
CC(C)c1cccc2c(-c3ccccc3)cc(-c3ccc(-c4ccc(C(=O)O)cc4)[nH]3)nc12	>10000 nM	–	535	> 3000	432	–	1.8	8.19	> 3000	–	–	7.51	< 5.52	< 5.52
Cc1cc(-c2ccc(-c3ccc(C(=O)O)cc3)[nH]2)nc2c(C(C)C)cccc12	–	16	71	903	141	2.8	1.7	–	–	100 nM	–	–	–	–
